Values after ≈ are worked out from the molar mass of the structure shown. Active and inactive are the calls of the source. The calls are words filed in the database; no cut-off is given here.
Columns and labels:
[1] = tested on: Trichoderma viride; experiment: Antimicrobial activity against Trichoderma viride NCIM 1195 at 500 ug/disk after 72 hrs by disk diffusion method; assay type: functional
Procedure, shortened: (§1)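 Fungal disc diffusion. 100 µl of suspension at 10⁶ CFU/ml was spread on Sabouraud's dextrose agar. Discs carrying test compound in DMSO were applied, with a DMSO-only disc as negative control. Plates were incubated at 27 °C for 72 h, and the zone of inhibition diameter was measured.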

[2] = tested on: Klebsiella aerogenes; experiment: Antimicrobial activity against Klebsiella aerogenes NCIM 2239 at 1000 ug/disk after 24 hrs by disk diffusion method; assay type: functional; conditions: NCIM 2239, 24 h, read-out: DIZ
Procedure, shortened: (§2)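 Disc diffusion on Mueller–Hinton agar. 100 µl of bacterial suspension at 10⁸ CFU/ml is spread on the plate. Discs carry test compounds at two loadings, dissolved in DMSO; DMSO alone serves as negative control. Ofloxacin disc is the positive reference. Plates are incubated at 37 °C for 24 h, and the inhibition zone diameter is measured.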

[3] = tested on: Rhodotorula mucilaginosa; experiment: Antimicrobial activity against Rhodotorula rubra NCIM 3174 after 72 hrs by serial dilution method; assay type: functional; conditions: NCIM 3174, 72 h
Procedure, shortened: (§3)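 MIC by broth dilution in Sabouraud's dextrose broth, run only on fungi found sensitive in the disc assay. Twofold serial dilutions were made in 1 ml broth per tube, covering 3.9 to 1000. Inoculated tubes were incubated at 27 °C for 72 h.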

[4] = tested on: Bacillus cereus; experiment: Antimicrobial activity against Bacillus cereus NCIM 2155 at 1000 ug/disk after 24 hrs by disk diffusion method; assay type: functional; conditions: NCIM 2155, 24 h, read-out: DIZ; procedure, shortened: as §2
[5] = tested on: Proteus vulgaris; experiment: Antimicrobial activity against Proteus vulgaris NCIM 2027 at 500 ug/disk after 24 hrs by disk diffusion method; assay type: functional; procedure, shortened: as §2
[6] = tested on: Bacillus subtilis; experiment: Antimicrobial activity against Bacillus subtilis NCIM 2063 at 500 ug/disk after 24 hrs by disk diffusion method; assay type: functional; procedure, shortened: as §2
[7] = tested on: Lipomyces lipofer; experiment: Antimicrobial activity against Lipomyces lipofer NCIM 3252 at 500 ug/disk after 72 hrs by disk diffusion method; assay type: functional
Procedure, shortened: (§4)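 Disc diffusion on Sabouraud's dextrose agar. 100 µl of fungal suspension at 10⁶ CFU/ml is spread on the plate. Discs carry test compounds at two loadings in DMSO; DMSO alone is the negative control. Clotrimazole disc is the positive reference. Plates are incubated at 27 °C for 72 h, and the zone of inhibition diameter is measured.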

[8] = tested on: Aspergillus flavus; experiment: Antimicrobial activity against Aspergillus flavus NCIM 902 at 500 ug/disk after 72 hrs by disk diffusion method; assay type: functional; conditions: NCIM 902, 72 h, read-out: DIZ; procedure, shortened: as §4
[9] = tested on: Klebsiella aerogenes; experiment: Antimicrobial activity against Klebsiella aerogenes NCIM 2239 at 500 ug/disk after 24 hrs by disk diffusion method; assay type: functional; procedure, shortened: as §2
[10] = tested on: Bacillus cereus; experiment: Antimicrobial activity against Bacillus cereus NCIM 2155 at 500 ug/disk after 24 hrs by disk diffusion method; assay type: functional; conditions: NCIM 2155, 24 h, read-out: DIZ; procedure, shortened: as §2
[11] = tested on: Trichoderma viride; experiment: Antimicrobial activity against Trichoderma viride NCIM 1195 after 72 hrs by serial dilution method; assay type: functional; conditions: NCIM 1195, 72 h; procedure, shortened: as §3
[12] = tested on: Aspergillus fumigatus; experiment: Antimicrobial activity against Aspergillus fumigatus NCIM 902 at 1000 ug/disk after 72 hrs by disk diffusion method; assay type: functional; procedure, shortened: as §4
[13] = tested on: Aspergillus parasiticus; experiment: Antimicrobial activity against Aspergillus parasiticus NCIM 904 at 1000 ug/disk after 72 hrs by disk diffusion method; assay type: functional; conditions: NCIM 904, 72 h, read-out: DIZ; procedure, shortened: as §4
[14] = tested on: Penicillium chrysogenum; experiment: Antimicrobial activity against Penicillium chrysogenum NCIM 707 at 500 ug/disk after 72 hrs by disk diffusion method; assay type: functional; procedure, shortened: as §4
[15] = tested on: Proteus vulgaris; experiment: Antimicrobial activity against Proteus vulgaris NCIM 2027 at 1000 ug/disk after 24 hrs by disk diffusion method; assay type: functional; procedure, shortened: as §2
[16] = tested on: Lipomyces lipofer; experiment: Antimicrobial activity against Lipomyces lipofer NCIM 3252 at 1000 ug/disk after 72 hrs by disk diffusion method; assay type: functional; procedure, shortened: as §4
[17] = tested on: Pseudomonas aeruginosa; experiment: Antimicrobial activity against Pseudomonas aeruginosa NCIM 2200 at 1000 ug/disk after 24 hrs by disk diffusion method; assay type: functional; procedure, shortened: as §2
[18] = tested on: Salmonella typhimurium; experiment: Antimicrobial activity against Salmonella Typhimurium NCIM 2501 at 1000 ug/disk after 24 hrs by disk diffusion method; assay type: functional, Salmonella enterica subsp. enterica serovar Typhimurium; conditions: Salmonella enterica, NCIM 2501, 24 h; read-out: DIZ
Procedure, shortened: (§5)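 Disc diffusion. 100 µl of bacterial suspension at 10⁸ CFU/ml was spread on Mueller–Hinton agar. Discs loaded with test compound dissolved in DMSO were placed on the lawn, with a DMSO-only disc as negative control. Plates were incubated at 37 °C for 24 h, and the inhibition zone diameter was measured.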

[19] = tested on: Rhodococcus corynebacterioides; experiment: Antimicrobial activity against Corynebacterium rubrum NCIM 2252 at 500 ug/disk after 24 hrs by disk diffusion method; assay type: functional; conditions: Rhodococcoides corynebacterioides; procedure, shortened: as §2
[20] = tested on: Rhodotorula mucilaginosa; experiment: Antimicrobial activity against Rhodotorula rubra NCIM 3174 at 500 ug/disk after 72 hrs by disk diffusion method; assay type: functional; conditions: NCIM 3174, 72 h, read-out: DIZ; procedure, shortened: as §1
[21] = tested on: Escherichia coli; experiment: Antimicrobial activity against Escherichia coli NCIM 2065 after 24 hrs by serial dilution method; assay type: functional; conditions: NCIM 2065, 24 h
Procedure, shortened: (§6)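 Broth dilution MIC in nutrient broth, run only for organisms found sensitive in disc diffusion. Compounds are two-fold serially diluted in 1 ml sterile broth per tube, spanning 3.9 to 1000. Inoculated tubes are incubated at 37 °C for 24 h.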

[22] = tested on: Salmonella typhimurium; experiment: Antimicrobial activity against Salmonella Typhimurium NCIM 2501 at 500 ug/disk after 24 hrs by disk diffusion method; assay type: functional, Salmonella enterica subsp. enterica serovar Typhimurium; conditions: Salmonella enterica, NCIM 2501, 24 h; read-out: DIZ; procedure, shortened: as §5
[23] = tested on: Rhodotorula mucilaginosa; experiment: Antimicrobial activity against Rhodotorula rubra NCIM 3174 at 1000 ug/disk after 72 hrs by disk diffusion method; assay type: functional; conditions: NCIM 3174, 72 h, read-out: DIZ; procedure, shortened: as §1
[24] = tested on: Aliivibrio fischeri; experiment: Antimicrobial activity against Vibrio fischeri NCIM 2154 at 500 ug/disk after 24 hrs by disk diffusion method; assay type: functional; procedure, shortened: as §5
[25] = tested on: Rhodococcus corynebacterioides; experiment: Antimicrobial activity against Corynebacterium rubrum NCIM 2252 at 1000 ug/disk after 24 hrs by disk diffusion method; assay type: functional; conditions: Rhodococcoides corynebacterioides; procedure, shortened: as §2
[26] = tested on: Staphylococcus; experiment: Antimicrobial activity against Staphylococcus albus NCIM 2178 at 500 ug/disk after 24 hrs by disk diffusion method; assay type: functional; procedure, shortened: as §5
[27] = tested on: Escherichia coli; experiment: Antimicrobial activity against Escherichia coli NCIM 2065 at 1000 ug/disk after 24 hrs by disk diffusion method; assay type: functional; conditions: NCIM 2065, 24 h, read-out: DIZ; procedure, shortened: as §2
[28] = tested on: Aliivibrio fischeri; experiment: Antimicrobial activity against Vibrio fischeri NCIM 2154 after 24 hrs by serial dilution method; assay type: functional; conditions: NCIM 2154, 24 h
[29] = tested on: Bacillus subtilis; experiment: Antimicrobial activity against Bacillus subtilis NCIM 2063 after 24 hrs by serial dilution method; assay type: functional; conditions: NCIM 2063, 24 h; procedure, shortened: as §6
[30] = tested on: Aspergillus parasiticus; experiment: Antimicrobial activity against Aspergillus parasiticus NCIM 904 at 500 ug/disk after 72 hrs by disk diffusion method; assay type: functional; conditions: NCIM 904, 72 h, read-out: DIZ; procedure, shortened: as §4
[31] = tested on: Aliivibrio fischeri; experiment: Antimicrobial activity against Vibrio fischeri NCIM 2154 at 1000 ug/disk after 24 hrs by disk diffusion method; assay type: functional; conditions: NCIM 2154, 24 h, read-out: DIZ; procedure, shortened: as §5
[32] = tested on: Escherichia coli; experiment: Antimicrobial activity against Escherichia coli NCIM 2065 at 500 ug/disk after 24 hrs by disk diffusion method; assay type: functional; procedure, shortened: as §2
[33] = tested on: Aspergillus flavus; experiment: Antimicrobial activity against Aspergillus flavus NCIM 902 at 1000 ug/disk after 72 hrs by disk diffusion method; assay type: functional; conditions: NCIM 902, 72 h, read-out: DIZ; procedure, shortened: as §4
[34] = tested on: Staphylococcus; experiment: Antimicrobial activity against Staphylococcus albus NCIM 2178 at 1000 ug/disk after 24 hrs by disk diffusion method; assay type: functional; procedure, shortened: as §5

Compound | zone of inhibition at 1000 µg/disc [2] [mm] | MIC [3] [µg/mL] | zone of inhibition at 1000 µg/disc [4] [mm] | diameter of the inhibition zone (DIZ) [7] | zone of inhibition at 500 µg/disc [8] [mm] | zone of inhibition at 500 µg/disc [10] [mm] | MIC [11] [µg/mL] | zone of inhibition at 1000 µg/disc [13] [mm] | zone of inhibition at 1000 µg/disc [18] [mm] | zone of inhibition at 500 µg/disc [20] [mm] | MIC [21] [µg/mL] | zone of inhibition at 500 µg/disc [22] [mm] | zone of inhibition at 1000 µg/disc [23] [mm] | zone of inhibition at 1000 µg/disc [27] [mm] | MIC [28] [µg/mL] | MIC [29] [µg/mL] | zone of inhibition at 500 µg/disc [30] [mm] | zone of inhibition at 1000 µg/disc [31] [mm] | zone of inhibition at 1000 µg/disc [33] [mm] | further results
CC1(C)CC(=O)C2=C(C1)Nc1c(ccc3ccccc13)C2c1ccccc1O (stereo not drawn) | 10 | 7.8 (≈ 21.1 µM) | 10 | inactive | 9 | 7 | 31.2 (≈ 84.4 µM) | 16 | 11 | 10 | 125 (≈ 338 µM) | 10 | 14 | 8 | 125 (≈ 338 µM) | 62.5 (≈ 169 µM) | 10 | 8 | 10 | zone of inhibition at 500 µg/disc ([1]; NCIM 1195, 72 h, read-out: DIZ): 10 mm; diameter of the inhibition zone (DIZ) [5]: inactive; diameter of the inhibition zone (DIZ) [6]: inactive; zone of inhibition at 500 µg/disc ([9]; NCIM 2239, 24 h, read-out: DIZ): 7 mm; diameter of the inhibition zone (DIZ) [12]: inactive; diameter of the inhibition zone (DIZ) [14]: inactive; diameter of the inhibition zone (DIZ) [15]: inactive; diameter of the inhibition zone (DIZ) [16]: inactive; diameter of the inhibition zone (DIZ) [17]: inactive; diameter of the inhibition zone (DIZ) [19]: inactive; diameter of the inhibition zone (DIZ) [24]: inactive; diameter of the inhibition zone (DIZ) [25]: inactive; diameter of the inhibition zone (DIZ) [26]: inactive; diameter of the inhibition zone (DIZ) [32]: inactive; diameter of the inhibition zone (DIZ) [34]: inactive
O=C1CCCC2=C1C(c1ccc(Cl)cc1)c1ccc3ccccc3c1N2 (stereo not drawn) | 9 | 3.9 (≈ 10.8 µM) | 13 | inactive | 7 | 10 | 125 (≈ 347 µM) | 12 | 11 | 12 | 62.5 (≈ 174 µM) | 9 | 16 | 8 | 62.5 (≈ 174 µM) | 31.2 (≈ 86.7 µM) | 10 | 9 | 10 | diameter of the inhibition zone (DIZ) [1]: inactive; zone of inhibition at 500 µg/disc ([5]; NCIM 2027, 24 h, read-out: DIZ): 7 mm; zone of inhibition at 500 µg/disc ([6]; NCIM 2063, 24 h, read-out: DIZ): 8 mm; diameter of the inhibition zone (DIZ) [9]: inactive; zone of inhibition at 1000 µg/disc ([12]; NCIM 902, 72 h, read-out: DIZ): 10 mm; zone of inhibition at 500 µg/disc ([14]; NCIM 707, 72 h, read-out: DIZ): 7 mm; zone of inhibition at 1000 µg/disc ([15]; NCIM 2027, 24 h, read-out: DIZ): 9 mm; zone of inhibition at 1000 µg/disc ([16]; NCIM 3252, 72 h, read-out: DIZ): 9 mm; zone of inhibition at 1000 µg/disc ([17]; NCIM 2200, 24 h, read-out: DIZ): 10 mm; zone of inhibition at 500 µg/disc ([19]; NCIM 2252, 24 h, read-out: DIZ): 7 mm; zone of inhibition at 500 µg/disc ([24]; NCIM 2154, 24 h, read-out: DIZ): 8 mm; zone of inhibition at 1000 µg/disc ([25]; NCIM 2252, 24 h, read-out: DIZ): 8 mm; zone of inhibition at 500 µg/disc ([26]; NCIM 2178, 24 h, read-out: DIZ): 8 mm; zone of inhibition at 500 µg/disc ([32]; NCIM 2065, 24 h, read-out: DIZ): 7 mm; zone of inhibition at 1000 µg/disc ([34]; NCIM 2178, 24 h, read-out: DIZ): 10 mm

Reference: ChEMBL document CHEMBL1138564, “Microwave-induced synthesis and anti-microbial activities of 7,10,11,12-tetrahydrobenzo[c]acridin-8(9H)-one derivatives” (2009)
